# Data: article PMC5568793 (Science translational medicine, 2017)
# Key:
# [1] = mouse, in vivo, iv
# type I collagen [2] = target: T1, type I collagen (Mus musculus, UniProt P11087+Q01149); assay: Lung uptake of probe in bleomycin mouse model of pulmonary fibrosis; format: in vivo
# In short: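 Male C57BL/6 mice (10 weeks, 20–28 g) received transtracheal bleomycin at 2.5 U/kg in 50 μL PBS through a cervical incision; sham mice were controls. On day 14, 68Ga probe was given as an i.v. bolus via femoral vein catheter under isoflurane. Dynamic PET-CT ran for 120 min, read as decay-corrected lung VOI %ID/cc. Mice were killed 150 min post-injection and organs weighed and gamma-counted.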
# type I collagen [3] = target: T1, type I collagen; assay: PET lung signal in low dose bleomycin vascular leak; format: in vivo; details: day 14, 50-80 min after injection
# In short: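 Male C57Bl/6 mice received intratracheal low-dose bleomycin (0.1 U/kg) and/or FTY720 (1 mg/kg i.p. thrice weekly), with 1E6 (1 mg/kg i.p. thrice weekly) where stated, all from day 0. On day 14, under isoflurane, 68Ga probe was given as an i.v. femoral bolus. Static PET ran for 30 min starting 50 min post-injection, with CT. MLEM reconstruction was used; lung VOIs of about 65 mm3 were read as decay-corrected %ID/cc.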
# type I collagen [4] = target: T1, type I collagen; assay: Ex vivo lung uptake in low dose bleomycin vascular leak; details: day 14, 2.5 h post injection
# In short: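 Male C57Bl/6 mice, 7–8 weeks old, received a single intratracheal bleomycin dose of 0.1 U/kg in saline, with or without FTY720 at 1 mg/kg i.p. three times weekly. 3G9 or isotype 1E6 antibody was given at 1 mg/kg i.p. three times weekly. All dosing started on day 0. On day 14, 68Ga probe was given as an i.v. femoral bolus under isoflurane. Mice were killed 150 min post-injection; the left lung was weighed and gamma-counted.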
# T1 sequence (P11087 152-1207 limits assumed): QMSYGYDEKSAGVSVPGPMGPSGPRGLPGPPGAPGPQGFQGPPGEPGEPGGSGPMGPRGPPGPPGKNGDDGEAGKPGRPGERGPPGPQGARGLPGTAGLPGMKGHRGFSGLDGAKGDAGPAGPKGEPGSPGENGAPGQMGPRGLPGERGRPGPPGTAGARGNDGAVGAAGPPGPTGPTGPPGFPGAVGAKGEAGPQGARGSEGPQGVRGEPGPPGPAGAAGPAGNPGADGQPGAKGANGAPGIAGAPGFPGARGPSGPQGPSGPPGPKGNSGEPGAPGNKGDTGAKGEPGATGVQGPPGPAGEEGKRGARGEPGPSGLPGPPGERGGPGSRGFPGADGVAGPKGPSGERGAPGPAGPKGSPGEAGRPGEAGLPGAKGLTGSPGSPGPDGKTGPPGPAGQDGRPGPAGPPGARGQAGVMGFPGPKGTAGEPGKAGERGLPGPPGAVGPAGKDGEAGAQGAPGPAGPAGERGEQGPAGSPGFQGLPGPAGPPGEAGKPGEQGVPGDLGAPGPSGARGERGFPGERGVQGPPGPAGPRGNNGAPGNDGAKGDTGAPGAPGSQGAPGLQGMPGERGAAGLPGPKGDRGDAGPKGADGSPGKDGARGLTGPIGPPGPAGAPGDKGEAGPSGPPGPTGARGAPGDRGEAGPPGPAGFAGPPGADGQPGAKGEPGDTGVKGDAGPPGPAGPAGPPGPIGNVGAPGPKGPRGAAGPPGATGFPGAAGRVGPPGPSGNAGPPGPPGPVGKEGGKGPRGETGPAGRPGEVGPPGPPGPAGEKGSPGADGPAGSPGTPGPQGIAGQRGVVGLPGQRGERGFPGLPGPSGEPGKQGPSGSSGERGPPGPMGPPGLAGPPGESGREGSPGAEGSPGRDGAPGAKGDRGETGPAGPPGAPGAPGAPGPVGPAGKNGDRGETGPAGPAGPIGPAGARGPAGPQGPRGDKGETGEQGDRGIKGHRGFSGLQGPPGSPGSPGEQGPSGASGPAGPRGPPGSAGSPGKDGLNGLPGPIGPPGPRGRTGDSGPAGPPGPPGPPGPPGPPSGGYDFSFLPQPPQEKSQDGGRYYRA
# T1 sequence (Q01149 86-1125 limits assumed): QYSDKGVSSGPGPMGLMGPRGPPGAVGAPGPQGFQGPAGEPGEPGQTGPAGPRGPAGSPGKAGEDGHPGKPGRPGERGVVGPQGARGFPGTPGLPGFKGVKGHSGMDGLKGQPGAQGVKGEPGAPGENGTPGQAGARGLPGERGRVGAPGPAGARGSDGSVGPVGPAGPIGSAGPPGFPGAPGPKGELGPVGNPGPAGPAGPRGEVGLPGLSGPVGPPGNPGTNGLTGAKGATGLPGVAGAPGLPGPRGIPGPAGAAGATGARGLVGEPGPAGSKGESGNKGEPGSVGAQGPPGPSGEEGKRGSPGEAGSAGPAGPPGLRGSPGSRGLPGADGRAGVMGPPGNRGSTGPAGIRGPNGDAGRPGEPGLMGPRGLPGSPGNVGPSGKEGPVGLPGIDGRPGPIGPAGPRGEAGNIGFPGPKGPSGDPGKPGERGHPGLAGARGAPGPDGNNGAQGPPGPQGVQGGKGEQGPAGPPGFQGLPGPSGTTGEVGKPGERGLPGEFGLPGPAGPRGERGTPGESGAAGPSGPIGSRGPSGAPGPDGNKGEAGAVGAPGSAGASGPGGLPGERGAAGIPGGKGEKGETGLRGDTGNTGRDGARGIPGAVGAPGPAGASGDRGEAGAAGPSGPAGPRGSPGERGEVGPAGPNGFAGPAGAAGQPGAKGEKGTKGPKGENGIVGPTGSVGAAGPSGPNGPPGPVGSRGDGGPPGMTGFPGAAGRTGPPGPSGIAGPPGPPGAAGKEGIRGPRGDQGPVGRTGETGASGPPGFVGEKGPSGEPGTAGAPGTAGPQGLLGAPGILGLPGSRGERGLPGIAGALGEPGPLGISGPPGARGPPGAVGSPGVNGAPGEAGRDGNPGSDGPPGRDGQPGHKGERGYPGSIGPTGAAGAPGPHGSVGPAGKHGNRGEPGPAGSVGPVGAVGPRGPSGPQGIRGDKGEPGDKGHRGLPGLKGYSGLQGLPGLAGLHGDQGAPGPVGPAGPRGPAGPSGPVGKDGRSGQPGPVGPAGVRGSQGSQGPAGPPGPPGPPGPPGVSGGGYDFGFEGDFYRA
smiles,measurement,setting,value
"CC(C)C[C@H](NC(=O)[C@@H]1CSSC[C@H](NC(=O)[C@H](Cc2c[nH]cn2)NC(=O)[C@H](Cc2c[nH]c3ccccc23)NC(=O)[C@H](CCCCNC(=O)CNC(=O)CCC(C(=O)O)N2CCN(CC(=O)O)CCN(CC(=O)O)CC2)NC(=O)CCC(C(=O)O)N2CCN(CC(=O)O)CCN(CC(=O)O)CC2)C(=O)N[C@@H]([C@@H](C)O)C(=O)N[C@@H]([C@@H](C)O)C(=O)N[C@@H](CCCCNC(=O)CNC(=O)CCC(C(=O)O)N2CCN(CC(=O)O)CCN(CC(=O)O)CC2)C(=O)N[C@@H](Cc2ccccc2)C(=O)N2CCC[C@H]2C(=O)N[C@@H](Cc2c[nH]cn2)C(=O)N[C@@H](Cc2c[nH]cn2)C(=O)N[C@@H](Cc2ccc(O)cc2)C(=O)N1)C(=O)N[C@@H](Cc1ccc(O)cc1)C(=O)N[C@@H](Cc1ccc(-c2ccccc2)cc1)C(N)=O (some centres unmarked) [^68Ga-CBP8, metal not drawn]",blood half-life,[1],32.9 ± 4.5 min
same,"ex vivo lung uptake, BM-mice day 14 relative to sham animals",type I collagen [2]; BM day 14 (n=7) vs sham (n=11),5 fold
same,probe uptake in fibrotic mouse lungs compared to control lungs,"type I collagen [2]; discussion statement, mouse models of pulmonary fibrosis",6 fold
same,PET lung signal,"type I collagen [3]; FTY mice (FTY720 only), n=6",1.5 ± 0.1 %ID/cc
same,PET lung signal,"type I collagen [3]; LDB mice (low dose BM only), n=4",1.7 ± 0.1 %ID/cc
same,PET lung signal,"type I collagen [3]; LDBVL+1E6 mice (irrelevant antibody), n=11",3.0 ± 0.2 %ID/cc
same,PET lung signal,"type I collagen [3]; LDBVL+3G9 mice (anti-αvβ6 antibody), n=11",1.9 ± 0.2 %ID/cc
same,"ex vivo lung uptake, LDBVL group relative to FTY group",type I collagen [4],five times more uptake
same,"ex vivo lung uptake, LDBVL group relative to LDB group",type I collagen [4],three times more
same,"ex vivo lung uptake, LDBVL+1E6 group relative to 3G9-treated group",type I collagen [4],six times higher uptake
same,"ex vivo lung uptake, LDBVL+1E6 group relative to LDBVL+3G9 group",type I collagen [4],three times more uptake
